Most compounds without a hit are left out; they make up all but 5% or so of the library.
Beta cell apopt – beta cell apoptosis inhibition; INS-1E cytokine-induced death, ATP luminescence, 48 h; percent of positive-control rescue, neutral wells zero; protection from apoptosis, % (no concentration beside the values); 300,000 compounds, 0.8% hits;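 active = Every replicate reaches about 75%, or at least half do and their mean reaches it too, limit read from the data; inconclusive = At least half of replicates reach the limit but their mean does not; inactive = Under half of replicates reach the limit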;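 also: 0% = cytokine-treated negative control wells and 100% = positive control rescue; higher means more ATP so stronger rescue from cytokine killing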
XBP1 UPR activ – activators of adaptive arm of unfolded protein response (XBP1); activation, % at 20 µM; CHO-XBP1 luciferase reporter, IRE1-XBP1 UPR activation, luminescence; percent of tunicamycin response, DMSO as zero; 330,000 compounds, 0.33% hits;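 active = versus positive control, 20 µM dose yields 30% or more activation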;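 also: 100% = tunicamycin at 10 µg/mL and 0% = DMSO only wells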
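Signal: luciferase luminescence; Assay system: CHO-XBP1 luciferase reporter cells; Amount: one thousand reporter cells per well; Dosing: 20 µM single concentration, DMSO 1%; Benchmarks: high control tunicamycin 10 µg/mL final, low control DMSO vehicle only; Schedule: 6 h compound exposure at 37 °C, 5% CO2; Evaluation: percent activation relative to tunicamycin reference.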
Mdm2 MdmX PPI – disrupts the human Mdm2-MdmX interaction. O15151+Q00987. SaOS-2 split-luciferase Mdm2/MdmX complementation, luminescence. inhibition, % at 8 µM. 330,000 compounds, 3% hits;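 active = inhibition of at least 50% at 8 µM in the primary screen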
Target sequence (O15151 whole entry, looked up): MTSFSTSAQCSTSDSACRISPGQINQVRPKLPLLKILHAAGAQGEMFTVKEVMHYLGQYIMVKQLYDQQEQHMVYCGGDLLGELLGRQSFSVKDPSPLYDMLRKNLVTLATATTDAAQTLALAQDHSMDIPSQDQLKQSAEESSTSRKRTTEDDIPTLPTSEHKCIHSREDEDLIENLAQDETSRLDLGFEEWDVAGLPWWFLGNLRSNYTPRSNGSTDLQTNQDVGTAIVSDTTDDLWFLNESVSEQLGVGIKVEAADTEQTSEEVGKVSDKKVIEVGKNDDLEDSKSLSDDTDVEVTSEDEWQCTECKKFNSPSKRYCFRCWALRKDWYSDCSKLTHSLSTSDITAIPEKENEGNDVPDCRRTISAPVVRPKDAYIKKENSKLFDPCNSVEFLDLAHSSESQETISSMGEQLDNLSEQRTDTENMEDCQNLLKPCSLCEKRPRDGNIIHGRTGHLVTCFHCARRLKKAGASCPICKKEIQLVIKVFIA
Target sequence (Q00987 whole entry, looked up): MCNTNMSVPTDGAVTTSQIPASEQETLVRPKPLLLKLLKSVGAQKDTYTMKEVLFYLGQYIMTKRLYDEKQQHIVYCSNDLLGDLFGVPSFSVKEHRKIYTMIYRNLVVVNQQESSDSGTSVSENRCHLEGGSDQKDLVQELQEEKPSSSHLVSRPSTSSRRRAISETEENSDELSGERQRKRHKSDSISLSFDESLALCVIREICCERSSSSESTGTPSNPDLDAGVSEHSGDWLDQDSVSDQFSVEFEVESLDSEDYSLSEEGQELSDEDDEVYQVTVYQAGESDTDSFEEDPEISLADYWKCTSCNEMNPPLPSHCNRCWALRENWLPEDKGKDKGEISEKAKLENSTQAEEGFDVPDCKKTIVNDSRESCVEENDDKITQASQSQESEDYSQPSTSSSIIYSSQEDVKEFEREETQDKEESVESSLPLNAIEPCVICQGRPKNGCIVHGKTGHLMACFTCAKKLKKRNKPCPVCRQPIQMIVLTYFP
T cruzi repl – blocks replication of Trypanosoma cruzi. T. cruzi beta-gal in NIH3T3, luminescence, 90 h. 300,000 compounds, 1.4% hits. inhibition, % (concentration not given with the values);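 active = mean inhibition across valid replicates above about 55%, limit read from the data; inconclusive = mean below that limit but half or more replicates reach it; inactive = mean below it, under half of replicates reach it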;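 also: signal also drops with host cell toxicity which is not excluded here; 0% = plate median of DMSO wells and 100% = zero luminescence signal; higher percent means less beta-gal luminescence so fewer parasites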
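Incubation – ≥90 h infection period, 3 h prior cell attachment · System – NIH/3T3 fibroblasts plus reporter T. cruzi · Doses – compound pinned at 50 nL/well, DMSO · Read-out basis – percent inhibition of parasite-derived β-gal signal · Signal – luminescent β-galactosidase signal after 60 min lysis · Also added – 5000 T. cruzi trypomastigotes/well · Medium – Low-serum DMEM with 2% FBS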
UPR CHOP act – apoptotic UPR (CHOP) activation. 330,000 compounds, 0.34% hits. activation, % at 10 µM. CHO-CHOP luciferase reporter, luminescence; percent of tunicamycin response over DMSO baseline;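 active = at 10 µM dose, activation of 40% or more, normalized to positive control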;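 also: 100% = tunicamycin at 10 µg/mL and 0% = DMSO alone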
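Assay system: CHO cells with stable CHOP pathway luciferase reporter; Buffer or medium: F12 plus 10% serum; Times: 16-18 h cell attachment, then 6 h compound exposure, 37 °C; Signal: luciferase luminescence; Read-out basis: percent activation relative to tunicamycin control; Control set: tunicamycin high control, DMSO low control.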
CSC inhib – blocks cancer stem cells | AID 2717 | cancer stem cell-like cells viability, luminescence | inhibition, % at 7.5 µM | 300,000 compounds, 1.1% hits; in the data active = inhibition above about 75%; inconclusive = no clear call, values can overlap the other calls; tested in HMLE shEcad cells
Mdm2-MdmX conf – human Mdm2/MdmX binding inhibition, confirmed; 10,000 compounds, 55% hits; shares compounds with Mdm2 MdmX PPI; inhibition, % at 8 µM; luminescent assay; AID 489028; in the data active = inhibition above about 40%
Full FLuc ctr – inhibits full-length luciferase, flagging false Mdm2/MdmX hits; shares compounds with Mdm2 MdmX PPI; SaOS-2 full-length luciferase counterscreen, luminescence; inhibition, % at 8 µM; 6,200 compounds, 77% hits;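 active = mean inhibition at 8 µM reaching about 37%, which flags the compound as non-specific, limit read from the data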;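 also: p53-null SaOS-2 cells with luciferase driven by a doxycycline-inducible promoter; compound on cells about two nights before reading with doxycycline added after day one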
* = called active by the depositor; ? = inconclusive; nt = no result shown.

SMILES | Beta cell apopt | XBP1 UPR activ | Mdm2 MdmX PPI | T cruzi repl | UPR CHOP act | CSC inhib | Mdm2-MdmX conf | Full FLuc ctr
c1ccc(-c2nccc(-c3ccc4c(c3)OCO4)n2)cc1 | 1.7 | 2.8 | -38.3 | -12.6 | 4.4 | nt | nt | nt
C[C@H](NC(=O)c1ccccc1)C(=O)N1CCC2(CC1)NCCc1[nH]cnc12 | -1.4 | -2.4 | 27.2 | -18.4 | 1.9 | -17.9 | nt | nt
O=C(Nc1cccc(-c2csc(Nc3ccc(Cl)cc3)n2)c1)c1cc([N+](=O)[O-])cc(C(F)(F)F)c1 | 31.7 | 9.6 | 84.6* | 20.8 | 12.1 | 108.2* | 28.2 | nt
Cc1ccc(CN2CCN(/N=C/c3cc([N+](=O)[O-])ccc3Cl)CC2)cc1 | -3.9 | -3.0 | 5.0 | 27.2 | -0.6 | 33.3 | nt | nt
O=C(Nc1ccc(Br)cc1)NC1CCCCCCC1 | 13.7 | -2.6 | 23.9 | 29.8 | 5.4 | -5.3 | nt | nt
O=C(CN1C(=O)S/C(=C\c2cccc(Cl)c2)C1=O)NC1C=CS(=O)(=O)C1 (stereo not drawn) | -16.3 | -8.0 | 56.9* | -11.4 | 0.5 | 1.7 | 33.1 | nt
CC(C)c1nnc(NC(=O)COc2ccc3c(c2)OCO3)s1 | -0.6 | 5.1 | -19.8 | -0.9 | 6.1 | 30.7 | nt | nt
O=C(N/N=C/C=C/c1cccc([N+](=O)[O-])c1)C(O)c1ccccc1 (stereo not drawn) | -0.4 | -0.5 | -2.9 | -6.8 | 2.9 | -11.9 | nt | nt
C/C(=N/NC(=O)c1nnn(-c2nonc2N)c1COc1ccccc1)c1ccc(O)cc1 | 2.2 | -4.1 | 74.9* | -1.1 | -0.3 | 3.7 | -8.2 | nt
Nc1c(N(CCC2=CCCCC2)C(=O)COc2ccc(F)cc2)c(=O)[nH]c(=O)n1Cc1ccccc1 | 97.0* | -1.1 | 53.2* | nt | -0.8 | 73.8 | 10.6 | nt
CC1(C)Cc2c(c(-c3ccco3)nc3sc4c(NCCN5CCOCC5)ncnc4c23)CO1 | 4.8 | 15.2 | 50.9* | -37.5 | -2.1 | 27.5 | 8.2 | nt
O=C(Nc1ccc(-c2csc(Nc3ccc(Cl)cc3)n2)cc1)c1cc([N+](=O)[O-])cc(C(F)(F)F)c1 | -2.4 | 3.9 | 71.2* | 23.0 | 6.6 | 148.7* | 10.7 | nt
Cc1ccc(C)c(Sc2ccc(NC(=O)CCl)cc2)c1 | 1.3 | 4.2 | 66.9* | 40.1 | 13.1 | 14.3 | 29.6 | nt
COC(=O)C1=C(N)Oc2cc(C)[nH]c(=O)c2C1c1ccccc1OC (stereo not drawn) | 1.3 | -1.5 | 11.0 | -17.4 | 4.0 | -10.4 | nt | nt
Cc1ccc([N+](=O)[O-])cc1NC(=S)NC(=O)c1cccs1 | 0.8 | -1.8 | 61.9* | -8.7 | 2.1 | -2.4 | 17.5 | nt
O=C(c1ccccc1)c1cc([N+](=O)[O-])ccc1N1CCCC1 | -13.1 | -0.6 | 23.3 | -6.6 | -0.7 | 32.2 | nt | nt
CC12CNCC(C)(CN(C(c3ccccc3)c3ccccc3)C1)C2 | 28.0 | -3.5 | 95.9* | -9.3 | 0.3 | 38.6 | 46.7* | 63.3*
Cc1ccccc1OCc1nc2ccccc2c(=O)n1/N=C/c1cn[nH]c1-c1ccc(Br)cc1 | 7.5 | 4.1 | 69.2* | 44.2 | 1.6 | 27.7 | 23.8 | nt
O=C(CN1C(=O)NC2(CCCCC2)C1=O)NCCCSc1ccccc1 | -8.2 | -3.2 | -5.7 | nt | 1.0 | nt | nt | nt
CCN(CC)CCN1c2ccccc2Sc2ccc3ccccc3c21 | 106.4* | -3.7 | 56.1* | 26.2 | 4.8 | 58.6 | 36.6 | 74.7*
CCOc1ccc(NC(=O)NCCCCc2ccccc2)cc1 | -6.6 | 1.9 | 50.5* | 18.0 | -1.3 | 15.1 | 23.2 | nt
COc1ccc(CNCCC(c2ccc(F)cc2)c2ccc(OC)cc2)cc1 (stereo not drawn) | 6.1 | -2.9 | 66.3* | 51.3 | -1.0 | 26.0 | 43.5* | 81.8*
CN1CCC(N(C)S(=O)(=O)c2ccc(NC(=O)COc3ccc(Br)cc3Cl)cc2)CC1 | 3.5 | 0.8 | 62.8* | ? | 2.8 | nt | 55.7* | 72.3*
O=[N+]([O-])c1ccc(N2CCN(C(=S)Nc3cccc(F)c3)CC2)cc1 | 6.8 | 3.1 | 27.2 | -40.1 | 2.2 | -2.8 | nt | nt
Cc1ccc(S(=O)(=O)NCC(=O)OCN2C(=O)c3ccccc3C2=O)cc1 | -0.2 | -3.9 | -0.7 | -16.3 | -0.7 | -6.0 | nt | nt
SMILES | Beta cell apopt | XBP1 UPR activ | Mdm2 MdmX PPI | T cruzi repl | UPR CHOP act | CSC inhib | Mdm2-MdmX conf | Full FLuc ctr
O=C(CSCc1ccco1)N1CCc2ccccc21 | -1.8 | -5.3 | -59.2 | 1.2 | 2.7 | 1.4 | nt | nt
Cc1ccc(-n2nc3c(=O)n(CC(=O)NC(C)CCc4ccccc4)nc(C)c3c2C)cc1 (stereo not drawn) | 9.3 | -2.5 | 50.1* | 5.6 | 5.5 | 1.8 | 9.2 | nt
CC(=O)Nc1sc(N/N=C/c2ccccc2)nc1-c1ccc(C)cc1 | -3.2 | 1.0 | -12.5 | -8.4 | 5.6 | -5.0 | nt | nt
Cc1ccc([N+](=O)[O-])cc1NC(=O)c1cccnc1 | nt | -5.2 | 6.6 | -9.4 | -0.1 | -4.4 | nt | nt
COC(=O)Nc1ccc(S(=O)(=O)NC2CCCCC2)cc1 | -7.5 | -3.5 | 13.7 | -4.5 | 1.3 | -6.9 | nt | nt
CCOC(=O)c1c(NC(=O)CSc2nnnn2-c2ccccc2OCC)sc2c1CC(C)(C)NC2(C)C | 37.5 | -0.9 | 57.6* | 56.6* | 0.1 | 55.8 | 41.5* | 73.0*
COc1ccc2sc(-c3ccc(SC)cc3)c(-c3ccc(O)cc3)c2c1 | 17.0 | 13.6 | 53.8* | nt | 3.3 | 107.4* | 29.4 | nt
Cc1ccc(NC(=S)NC(=O)c2ccc(F)cc2)cc1S(=O)(=O)Nc1cccc(Cl)c1 | 16.4 | -0.7 | 67.4* | 40.4 | -2.0 | 60.2 | 54.0* | 107.5*
CC(C)c1c(C(=O)N/N=C/c2ccc(Cl)cc2Cl)nnn1-c1nonc1N | 8.5 | 3.0 | 16.2 | 10.3 | -1.4 | -3.2 | nt | nt
CCn1cc(S(=O)(=O)Nc2cc(C(=O)OC)ccc2C)cn1 | -1.6 | -1.6 | 12.5 | -6.3 | -1.2 | -5.0 | nt | nt
COC(=O)c1cc(=O)n(CCc2ccccc2F)c(=Nc2ccc(F)c(Cl)c2)s1 | 75.9* | 7.3 | 73.5* | 53.9 | 30.2 | 121.9* | 12.9 | nt
COc1cccc(/C=N/NC(=O)c2c(C)nc3ccc(Cl)cn23)c1O | 122.7* | 0.8 | 68.2* | 19.6 | -1.4 | 71.4 | 78.3* | 34.5
Cc1ccc(NC(=O)/C=C/c2cccc(C(F)(F)F)c2)cc1 | 0.6 | 0.2 | 24.1 | 21.9 | 6.8 | 7.1 | nt | nt
CN(C)CCCNc1cc(C(C)(C)C)nc2c(-c3ccccc3)cnn12 | 113.4* | 15.3 | 100.2* | 55.8* | 13.2 | 99.5* | 52.5* | 72.4*

Compound activity: PubChem, several laboratories
